The test system of assay [1] is Staphylococcus aureus. The assay can be described thus: Antibacterial activity against Staphylococcus aureus ATCC 29737 assessed as diameter of inhibition zone at 200 ug per disc after 24 hrs by agar disc diffusion method. It counts as functional. The following applies: ATCC 29737, 24 h, read-out: DIZ. The gist of the method:
(§1)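 Agar disc diffusion. Compounds at 20 mg mL⁻¹ in DMSO, filter-sterilised. 100 µL of 10⁸ CFU mL⁻¹ bacteria spread on nutrient agar. 6 mm discs carried 10 µl (200 µg per disc), with DMSO discs as negative control. Incubation 24 h at 37 °C. Read-out is inhibition zone diameter, mean of 3 repeats (±1 mm).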

Assay [2] has as its system Staphylococcus aureus. The assay can be described thus: Antibacterial activity against Staphylococcus aureus ATCC 29737. Type of assay: functional.
The test system of assay [3] is Pseudomonas aeruginosa. Description: Antibacterial activity against Pseudomonas aeruginosa ATCC 27853 assessed as diameter of inhibition zone at 200 ug per disc after 24 hrs by agar disc diffusion method. To be noted: ATCC 27853, 24 h, read-out: DIZ. Type of assay: functional. The gist of the method: as §1
A further assay deals with Cholinesterase (Equus caballus, UniProt P81908). The assay can be described thus: Inhibition of equine serum BChE using butyrylthiocholine iodide as substrate pretreated for 15 mins followed by substrate addition measured for 6 mins by Ellman's method. The following applies: for pIC50: read-out: IC50. The gist of the method:
(§2)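 Ellman spectrophotometric assay in 0.1 M phosphate buffer pH 8.0 with DTNB, 25 °C. AChE (electric eel, Type V-S) or BChE was preincubated 15 min with compound before adding acetylthiocholine iodide or butyrylthiocholine iodide, respectively. Absorbance change at 412 nm was read for 6 min. Five concentrations were tested in triplicate, corrected by a nonenzymatic blank, with a no-inhibitor reference.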

The target of assay [4] is Acetylcholinesterase (Electrophorus electricus) (UniProt O42275). The assay can be described thus: Inhibition of electric eel AChE using acetylthiocholine iodide as substrate pretreated for 15 mins followed by substrate addition measured for 6 mins by Ellman's method. The gist of the method: as §2
Acetylcholinesterase (Electrophorus electricus), sequence (O42275 24-633 limits assumed): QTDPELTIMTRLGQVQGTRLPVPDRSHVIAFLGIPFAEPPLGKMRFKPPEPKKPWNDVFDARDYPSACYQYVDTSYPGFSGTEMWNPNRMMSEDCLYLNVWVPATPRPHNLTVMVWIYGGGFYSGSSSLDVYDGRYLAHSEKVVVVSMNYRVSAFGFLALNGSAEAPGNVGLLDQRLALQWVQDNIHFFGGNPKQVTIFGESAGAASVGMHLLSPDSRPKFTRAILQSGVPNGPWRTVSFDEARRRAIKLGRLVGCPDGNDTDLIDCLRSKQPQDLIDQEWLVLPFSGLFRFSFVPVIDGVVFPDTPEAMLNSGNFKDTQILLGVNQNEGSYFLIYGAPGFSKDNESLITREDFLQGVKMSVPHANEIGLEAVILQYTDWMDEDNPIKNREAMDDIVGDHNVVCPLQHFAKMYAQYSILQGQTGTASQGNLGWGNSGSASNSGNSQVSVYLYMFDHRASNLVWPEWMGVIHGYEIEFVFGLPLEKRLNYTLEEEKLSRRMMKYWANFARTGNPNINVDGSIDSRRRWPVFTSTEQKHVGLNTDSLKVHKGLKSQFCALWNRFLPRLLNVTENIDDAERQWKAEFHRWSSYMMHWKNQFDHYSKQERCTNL
Assay [5] has as its system Aspergillus niger. The assay can be described thus: Antifungal activity against Aspergillus niger ATCC 16404 assessed as diameter of inhibition zone at 200 ug per disc after 72 hrs by agar disc diffusion method. It counts as functional. To be noted: ATCC 16404, 72 h, read-out: DIZ. Put shortly: (§3)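 Agar disc diffusion against mold. Compounds at 20 mg mL⁻¹ in DMSO, filter-sterilised. 6 mm discs carried 10 µl (200 µg per disc), with DMSO discs as negative control. Incubation 72 h at 30 °C. Read-out is growth inhibition zone diameter, mean of 3 repeats (±1 mm).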

Assay [6] concerns Salmonella paratyphi. Description: Antibacterial activity against Salmonella paratyphi A serotype ATCC 5702. Type of assay: functional, Salmonella enterica subsp. enterica serovar Paratyphi A.
Assay [7] relates to Aspergillus brasiliensis. Description: Antifungal activity against Aspergillus brasiliensis PTCC 5011 assessed as diameter of inhibition zone at 200 ug per disc after 72 hrs by agar disc diffusion method. It counts as functional. The following applies: PTCC 5011, 72 h, read-out: DIZ. Put shortly:
as §3

For assay [8], the system named is Klebsiella pneumoniae. Description: Antibacterial activity against Klebsiella pneumoniae ATCC 10031. Type of assay: functional.
The test system of assay [9] is Shigella dysenteriae. The assay can be described thus: Antibacterial activity against Shigella dysenteriae PTCC 1188. Type of assay: functional.
Assay [10] deals with Candida albicans. Description: Antifungal activity against Candida albicans ATCC 10231. Type of assay: functional.
The test system of assay [11] is Escherichia coli. The assay can be described thus: Antibacterial activity against Escherichia coli ATCC 10536 assessed as diameter of inhibition zone at 200 ug per disc after 24 hrs by agar disc diffusion method. Type of assay: functional. The following applies: ATCC 10536, 24 h, read-out: DIZ. The gist of the method:
as §1

Assay [12] concerns Salmonella paratyphi. The assay can be described thus: Antibacterial activity against Salmonella paratyphi A serotype ATCC 5702 assessed as diameter of inhibition zone at 200 ug per disc after 24 hrs by agar disc diffusion method. Type of assay: functional, Salmonella enterica subsp. enterica serovar Paratyphi A. To be noted: Salmonella enterica, ATCC 5702, 24 h; read-out: DIZ. The gist of the method: as §1

The subject of assay [13] is Bacillus spizizenii. Description: Antibacterial activity against Bacillus subtilis ATCC 6633. Type of assay: functional.
Assay [14] deals with Proteus vulgaris. The assay can be described thus: Antibacterial activity against Proteus vulgaris PTCC 1182 assessed as diameter of inhibition zone at 200 ug per disc after 24 hrs by agar disc diffusion method. It counts as functional. To be noted: PTCC 1182, 24 h, read-out: DIZ. Put shortly: as §1
In assay [15] the test system is Aspergillus brasiliensis. Description: Antifungal activity against Aspergillus brasiliensis PTCC 5011. It counts as functional.
The subject of assay [16] is Candida albicans. The assay can be described thus: Antifungal activity against Candida albicans ATCC 10231 assessed as diameter of inhibition zone at 200 ug per disc after 48 hrs by agar disc diffusion method. It counts as functional. To be noted: ATCC 10231, 48 h, read-out: DIZ. The gist of the method: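 Yeast tested by agar disc diffusion. Compounds at 20 mg mL⁻¹ in DMSO, filter-sterilised. 6 mm discs carried 10 µl (200 µg per disc), with DMSO discs as negative control. Incubation 48 h at 30 °C. Zone diameter was averaged over 3 repeats (±1 mm).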

Assay [17] concerns Aspergillus niger. The assay can be described thus: Antifungal activity against Aspergillus niger ATCC 16404. It counts as functional.
The subject of assay [18] is Escherichia coli. The assay can be described thus: Antibacterial activity against Escherichia coli ATCC 10536. Type of assay: functional.
Assay [19] has as its system Staphylococcus epidermidis. Description: Antibacterial activity against Staphylococcus epidermidis ATCC 12228. Type of assay: functional.
Assay [20] deals with Pseudomonas aeruginosa. Description: Antibacterial activity against Pseudomonas aeruginosa ATCC 27853. Type of assay: functional.
Assay [21] deals with Proteus vulgaris. The assay can be described thus: Antibacterial activity against Proteus vulgaris PTCC 1182. Type of assay: functional.
For assay [22], the system named is Klebsiella pneumoniae. The assay can be described thus: Antibacterial activity against Klebsiella pneumoniae ATCC 10031 assessed as diameter of inhibition zone at 200 ug per disc after 24 hrs by agar disc diffusion method. The following applies: ATCC 10031, 24 h, read-out: DIZ. It counts as functional. The gist of the method: as §1
For assay [23], the system named is Bacillus spizizenii. Description: Antibacterial activity against Bacillus subtilis ATCC 6633 assessed as diameter of inhibition zone at 200 ug per disc after 24 hrs by agar disc diffusion method. Type of assay: functional. To be noted: ATCC 6633, 24 h, read-out: DIZ. Put shortly:
as §1

Assay [24] has as its system Staphylococcus epidermidis. Description: Antibacterial activity against Staphylococcus epidermidis ATCC 12228 assessed as diameter of inhibition zone at 200 ug per disc after 24 hrs by agar disc diffusion method. Type of assay: functional. The following applies: ATCC 12228, 24 h, read-out: DIZ. The gist of the method:
as §1

The test system of assay [25] is Shigella dysenteriae. The assay can be described thus: Antibacterial activity against Shigella dysenteriae PTCC 1188 assessed as diameter of inhibition zone at 200 ug per disc after 24 hrs by agar disc diffusion method. It counts as functional. To be noted: PTCC 1188, 24 h, read-out: DIZ. Put shortly:
as §1

This note sets out measurements from ChEMBL document CHEMBL4118244, “Design, synthesis and biological evaluation of benzofuran appended benzothiazepine derivatives as inhibitors of butyrylcholinesterase and antimicrobial agents” (Bioorg Med Chem, 2018).

pIC50: −log10 of the molar value. ≈ marks a conversion by molar mass, not a printed value. Calls of active or inactive are those of the source. The rule behind the calls is not given here. Where only a bound is given, the exact number is not on record here.

Cholinesterase, sequence (P81908 whole entry): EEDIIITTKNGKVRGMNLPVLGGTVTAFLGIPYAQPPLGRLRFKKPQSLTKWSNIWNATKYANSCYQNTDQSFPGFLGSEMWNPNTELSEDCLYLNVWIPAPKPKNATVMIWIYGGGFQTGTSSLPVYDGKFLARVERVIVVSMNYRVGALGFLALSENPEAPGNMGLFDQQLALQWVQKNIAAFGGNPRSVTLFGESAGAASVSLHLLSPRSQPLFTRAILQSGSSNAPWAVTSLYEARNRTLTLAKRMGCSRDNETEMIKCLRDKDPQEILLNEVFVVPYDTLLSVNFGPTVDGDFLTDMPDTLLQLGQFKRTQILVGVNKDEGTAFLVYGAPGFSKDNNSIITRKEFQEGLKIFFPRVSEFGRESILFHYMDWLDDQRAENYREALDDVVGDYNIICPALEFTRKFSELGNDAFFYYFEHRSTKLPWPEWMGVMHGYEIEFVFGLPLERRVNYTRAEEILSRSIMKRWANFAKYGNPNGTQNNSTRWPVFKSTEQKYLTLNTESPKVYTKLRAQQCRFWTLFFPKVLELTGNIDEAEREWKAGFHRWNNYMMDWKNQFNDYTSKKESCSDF

On to `O=[N+]([O-])c1cccc(C2CC(c3cc4cc(Br)ccc4o3)=Nc3ccccc3S2)c1` (stereo not given), for which the zone of inhibition at 200 µg/disc was under 6 mm with Staphylococcus aureus [1]; under 6 mm in the assay with Pseudomonas aeruginosa [3]; 20 mm with Aspergillus niger [5]; 23 mm in the assay on Aspergillus brasiliensis [7]; under 6 mm with Escherichia coli [11]; 23 mm with Salmonella paratyphi [12]. In addition, the zone of inhibition at 200 µg/disc with Proteus vulgaris [14] was under 6 mm; in the assay on Candida albicans [16], under 6 mm; with Klebsiella pneumoniae [22], under 6 mm; in the assay with Bacillus spizizenii [23], 19 mm; in assay [24], under 6 mm; in the assay on Shigella dysenteriae [25], under 6 mm. Moreover, the MIC result (with Staphylococcus aureus [2]; with Klebsiella pneumoniae [8]; in the assay on Shigella dysenteriae [9]; in the assay with Candida albicans [10]; with Escherichia coli [18]; in [19]) was “inactive” in each case. Also, the MIC entry in the assay on Pseudomonas aeruginosa [20] and with Proteus vulgaris [21] was “inactive” throughout. Moreover, the IC50 result at Cholinesterase was “Not Active”. Besides, in assay [4], the inhibition result was “inactive”. For the same compound, the MIC came out at 0.5 µg/mL (≈ 1.04 µM) in the assay on Salmonella paratyphi [6] (Salmonella enterica), 12.5 µg/mL (≈ 26.1 µM) against Bacillus spizizenii [13], 0.5 µg/mL (≈ 1.04 µM) against Aspergillus brasiliensis [15] and 0.25 µg/mL (≈ 0.522 µM) against Aspergillus niger [17].

Turning to `O=[N+]([O-])c1ccc2oc(C3=Nc4ccccc4SC(c4ccccc4)C3)cc2c1` (stereo not given), the IC50 entry at Cholinesterase is “Not Active”. Besides, in assay [4], the inhibition entry was “inactive”.

For the compound `COc1ccccc1C1CC(c2cc3ccccc3o2)=Nc2ccccc2S1` (stereo not given), the pIC50 at Cholinesterase was 5.32. Moreover, the inhibition result in assay [4] was “inactive”.

On to `COc1cccc(C2CC(c3cc4ccccc4o3)=Nc3ccccc3S2)c1` (stereo not given), for which the pIC50 on Cholinesterase was 5.39. Moreover, the inhibition result in [4] is “inactive”.

Turning to `COc1ccccc1C1CC(c2cc3cc(Br)ccc3o2)=Nc2ccccc2S1` (stereo not given), the pIC50 on Cholinesterase is 5.74. Also, the inhibition result in assay [4] was “inactive”.

Regarding `Brc1ccc2oc(C3=Nc4ccccc4SC(c4c[nH]c5ccccc45)C3)cc2c1` (stereo not given), the pIC50 on Cholinesterase is 4.55. In addition, the inhibition entry in assay [4] was “inactive”.

As for `COc1ccc(C2CC(c3cc4ccccc4o3)=Nc3ccccc3S2)cc1` (stereo not given), the pIC50 on Cholinesterase was 5.40. Besides, the inhibition result in assay [4] is “inactive”.

Turning to `CO[C@H]1/C=C/O[C@@]2(C)Oc3c(C)c(O)c4c(O)c(c(/C=N/N5CCN(C)CC5)c(O)c4c3C2=O)NC(=O)/C(C)=C\C=C\[C@H](C)[C@H](O)[C@@H](C)[C@@H](O)[C@@H](C)[C@H](OC(C)=O)[C@@H]1C` [RIFAMPIN], the zone of inhibition at 200 µg/disc was 10 mm in the assay with Staphylococcus aureus [1]; under 6 mm with Pseudomonas aeruginosa [3]; 11 mm in the assay with Escherichia coli [11]; under 6 mm with Salmonella paratyphi [12]; 10 mm with Proteus vulgaris [14]; 7 mm in the assay on Klebsiella pneumoniae [22]. The zone of inhibition at 200 µg/disc in the assay with Bacillus spizizenii [23] came to 13 mm; in assay [24], 40 mm; in the assay on Shigella dysenteriae [25] it was 8 mm. In addition, the MIC is 0.25 µg/mL (≈ 0.304 µM) with Staphylococcus aureus [2]; 0.25 µg/mL (≈ 0.304 µM) in the assay with Klebsiella pneumoniae [8]; 0.25 µg/mL (≈ 0.304 µM) against Shigella dysenteriae [9]; 0.125 µg/mL (≈ 0.152 µM) against Bacillus spizizenii [13]; 0.5 µg/mL (≈ 0.608 µM) in the assay on Escherichia coli [18]; 0.25 µg/mL (≈ 0.304 µM) in assay [19]. In the assay on Proteus vulgaris [21], it took 0.125 µg/mL (≈ 0.152 µM) to inhibit growth (MIC). Further, the MIC entry with Salmonella paratyphi [6] (Salmonella enterica subsp. enterica serovar Paratyphi A) and in the assay on Pseudomonas aeruginosa [20] was “inactive” throughout.

Take `O=[N+]([O-])c1ccc2oc(C3=Nc4ccccc4SC(c4c[nH]c5ccccc45)C3)cc2c1` (stereo not given): the pIC50 on Cholinesterase is 4.14. The inhibition entry in [4] is “inactive”.

On to `COc1cccc2cc(C3=Nc4ccccc4SC(c4ccc(O)cc4)C3)oc12` (stereo not given), for which, on Cholinesterase, the pIC50 was 5.39. The inhibition result in assay [4] was “inactive”.
